Experimental data reported in ChEMBL document CHEMBL3351360, “Design and Synthesis of Orally Bioavailable Benzimidazole Reverse Amides as Pan RAF Kinase Inhibitors” (ACS Med Chem Lett, 2014).
≈ marks a conversion by molar mass, not a printed value. Calls of active or inactive are those of the source. The rule behind the calls is not given here.

Key:
[1] = target: Serine/threonine-protein kinase B-raf (Homo sapiens, UniProt P15056); test: Inhibition of BRAF (unknown origin)-mediated ERK phosphorylation by cell-based assay
Sequence of Serine/threonine-protein kinase B-raf (Homo sapiens, UniProt P15056) (P15056 whole entry): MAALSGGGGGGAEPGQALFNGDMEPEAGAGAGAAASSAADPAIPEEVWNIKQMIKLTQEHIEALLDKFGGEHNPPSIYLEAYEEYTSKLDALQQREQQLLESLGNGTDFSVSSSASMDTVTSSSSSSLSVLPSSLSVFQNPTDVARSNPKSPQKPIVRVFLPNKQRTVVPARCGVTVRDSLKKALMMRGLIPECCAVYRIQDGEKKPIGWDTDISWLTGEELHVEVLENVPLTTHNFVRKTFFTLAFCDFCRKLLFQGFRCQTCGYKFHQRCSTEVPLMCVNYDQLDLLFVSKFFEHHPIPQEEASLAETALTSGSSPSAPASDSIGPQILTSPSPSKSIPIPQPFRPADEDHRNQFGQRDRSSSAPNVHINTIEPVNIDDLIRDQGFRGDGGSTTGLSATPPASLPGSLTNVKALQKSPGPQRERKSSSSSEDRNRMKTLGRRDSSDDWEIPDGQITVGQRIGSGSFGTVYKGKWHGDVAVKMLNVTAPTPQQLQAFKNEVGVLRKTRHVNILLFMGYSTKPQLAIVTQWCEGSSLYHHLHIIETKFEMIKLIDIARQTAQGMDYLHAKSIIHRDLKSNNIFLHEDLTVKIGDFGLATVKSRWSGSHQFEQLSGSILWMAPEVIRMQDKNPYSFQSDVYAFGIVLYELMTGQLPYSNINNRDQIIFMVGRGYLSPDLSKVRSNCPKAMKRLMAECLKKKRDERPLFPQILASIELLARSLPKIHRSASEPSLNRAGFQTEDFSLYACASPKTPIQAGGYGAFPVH

[2] = target: Serine/threonine-protein kinase B-raf (Homo sapiens, UniProt P15056, V600E); test: Inhibition of BRAF V600E mutant (unknown origin)
Sequence of Serine/threonine-protein kinase B-raf (Homo sapiens, UniProt P15056, V600E) (P15056 2-766 V600E limits assumed): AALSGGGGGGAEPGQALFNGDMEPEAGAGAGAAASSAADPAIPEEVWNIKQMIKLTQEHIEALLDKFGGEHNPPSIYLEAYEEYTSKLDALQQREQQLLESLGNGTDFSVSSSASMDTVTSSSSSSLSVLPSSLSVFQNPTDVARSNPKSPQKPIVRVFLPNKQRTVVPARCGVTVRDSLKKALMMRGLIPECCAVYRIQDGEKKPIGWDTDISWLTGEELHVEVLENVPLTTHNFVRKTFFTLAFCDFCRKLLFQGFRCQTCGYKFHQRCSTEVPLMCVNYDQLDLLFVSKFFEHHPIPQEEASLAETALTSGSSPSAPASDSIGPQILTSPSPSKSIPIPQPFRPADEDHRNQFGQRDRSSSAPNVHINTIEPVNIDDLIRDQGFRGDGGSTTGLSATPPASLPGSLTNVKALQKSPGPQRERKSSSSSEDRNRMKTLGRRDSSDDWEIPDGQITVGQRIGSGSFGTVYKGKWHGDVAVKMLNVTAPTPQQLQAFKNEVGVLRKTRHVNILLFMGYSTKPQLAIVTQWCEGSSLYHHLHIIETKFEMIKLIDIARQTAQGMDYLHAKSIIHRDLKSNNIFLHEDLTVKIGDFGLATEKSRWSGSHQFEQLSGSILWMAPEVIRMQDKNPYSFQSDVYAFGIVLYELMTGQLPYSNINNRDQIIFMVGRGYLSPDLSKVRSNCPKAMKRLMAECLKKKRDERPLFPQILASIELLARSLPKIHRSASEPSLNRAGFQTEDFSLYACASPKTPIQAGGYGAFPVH

[3] = Half life in rat at 10 mg/kg, po as single dose; assay type: ADME, organism-based; design: dose 10 mg/kg, route oral; details: in vivo
Summary of the method: (§1)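 Rats received a single oral dose of 10 mg/kg. Clearance, volume of distribution, half-life and oral bioavailability were derived from the plasma PK profile.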

[4] = Clearance in rat at 10 mg/kg, po as single dose; assay type: ADME, organism-based; design: dose 10 mg/kg, route oral; details: in vivo; summary of the method: as §1
Cytochrome P450 3A4 = Cytochrome P450 3A4 (Homo sapiens, UniProt P08684); test: Inhibition of CYP3A4 (unknown origin); assay type: ADME
Sequence of Cytochrome P450 3A4 (P08684 whole entry): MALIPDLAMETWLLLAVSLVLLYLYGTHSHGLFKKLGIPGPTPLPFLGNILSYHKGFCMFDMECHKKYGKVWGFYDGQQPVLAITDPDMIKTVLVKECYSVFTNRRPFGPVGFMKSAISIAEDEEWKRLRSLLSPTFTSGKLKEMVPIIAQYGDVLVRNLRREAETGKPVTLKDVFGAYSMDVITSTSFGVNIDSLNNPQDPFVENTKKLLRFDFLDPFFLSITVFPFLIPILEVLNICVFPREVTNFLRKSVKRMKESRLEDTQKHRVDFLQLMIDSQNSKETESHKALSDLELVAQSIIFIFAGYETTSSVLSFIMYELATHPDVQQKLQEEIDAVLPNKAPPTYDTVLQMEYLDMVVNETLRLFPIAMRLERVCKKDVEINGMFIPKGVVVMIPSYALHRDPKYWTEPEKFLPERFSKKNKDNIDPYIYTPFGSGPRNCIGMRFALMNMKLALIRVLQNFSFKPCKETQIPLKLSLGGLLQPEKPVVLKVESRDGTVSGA

[5] = Solubility of the compound at pH 7; assay type: physicochemical; details: buffer
Rattus norvegicus = test: Volume of distribution in rat at 10 mg/kg, po as single dose; assay type: ADME, organism-based; design: dose 10 mg/kg, route oral; details: in vivo; summary of the method: as §1
[6] = Oral bioavailability in rat at 10 mg/kg as single dose; assay type: ADME, organism-based; details: in vivo; summary of the method: as §1
HT-29 [7] = test: Antitumor activity against human HT-29 cells harboring B-RAF V600E mutant xenografted in nude mouse assessed as tumor growth inhibition at 100 mg/kg/day […] relative to control; assay type: functional
Summary of the method: (§2)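 Nude mice received subcutaneous HT29 (BRAF V600E) colorectal cells at 3×10^6 cells/mouse, and tumors were established over 10 days. Mice were then randomized into 4 groups and dosed orally once daily with vehicle (5 mM citrate) or compound at 10, 30 or 100 mg/kg for 17 days. Tumor growth is given as ΔT/ΔC, and body weight was monitored.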

[8] = Stability in mouse plasma assessed as compound remaining at 1 uM at 37 degC after 45 mins; assay type: ADME, cell-free; details: read-out: Stability
Mus musculus [9] = test: Toxicity in human HT-29 cells harboring B-RAF V600E mutant xenografted nude mouse assessed as body weight loss at 10 mg/kg/day for […] relative to control; assay type: organism-based; details: in vivo; summary of the method: as §2
[10] = target: Platelet-derived growth factor receptor (Homo sapiens, UniProt P09619+P16234); test: Inhibition of PDGFR (unknown origin); assay type: protein-complex assay
[11] = target: Tyrosine-protein kinase Lck (Homo sapiens, UniProt P06239); test: Inhibition of LCK (unknown origin)
[12] = target: Mast/stem cell growth factor receptor Kit (Homo sapiens, UniProt P10721); test: Inhibition of c-Kit (unknown origin)
Sequence of Mast/stem cell growth factor receptor Kit (P10721 whole entry): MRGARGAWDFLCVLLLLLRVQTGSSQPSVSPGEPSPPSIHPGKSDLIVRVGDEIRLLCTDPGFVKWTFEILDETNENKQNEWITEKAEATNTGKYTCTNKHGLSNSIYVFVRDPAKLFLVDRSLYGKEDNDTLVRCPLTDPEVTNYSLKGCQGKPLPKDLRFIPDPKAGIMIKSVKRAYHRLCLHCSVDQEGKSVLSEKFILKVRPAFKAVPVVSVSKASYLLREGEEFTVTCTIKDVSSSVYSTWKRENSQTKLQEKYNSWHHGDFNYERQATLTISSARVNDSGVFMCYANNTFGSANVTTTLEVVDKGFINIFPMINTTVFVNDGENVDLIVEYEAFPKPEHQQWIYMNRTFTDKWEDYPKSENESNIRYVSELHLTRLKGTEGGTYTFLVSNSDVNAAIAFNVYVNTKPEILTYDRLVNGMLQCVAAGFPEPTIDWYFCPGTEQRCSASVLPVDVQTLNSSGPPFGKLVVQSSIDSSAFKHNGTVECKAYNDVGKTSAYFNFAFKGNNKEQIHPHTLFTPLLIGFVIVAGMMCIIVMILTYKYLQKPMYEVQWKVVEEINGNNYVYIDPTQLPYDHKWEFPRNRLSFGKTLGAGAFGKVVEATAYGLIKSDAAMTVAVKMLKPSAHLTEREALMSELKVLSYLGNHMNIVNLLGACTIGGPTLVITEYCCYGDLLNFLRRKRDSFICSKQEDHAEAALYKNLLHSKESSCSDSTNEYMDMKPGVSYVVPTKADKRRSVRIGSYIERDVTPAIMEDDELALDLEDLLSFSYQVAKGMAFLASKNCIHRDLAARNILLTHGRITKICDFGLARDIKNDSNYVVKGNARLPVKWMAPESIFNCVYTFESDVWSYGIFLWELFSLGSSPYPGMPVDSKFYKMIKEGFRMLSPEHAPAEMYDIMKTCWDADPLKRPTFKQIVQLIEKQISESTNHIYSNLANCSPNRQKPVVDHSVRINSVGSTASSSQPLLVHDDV

[13] = target: Macrophage colony-stimulating factor 1 receptor (Homo sapiens, UniProt P07333); test: Inhibition of CSF1R kinase (unknown origin)
Mus musculus [14] = test: Toxicity in human HT-29 cells harboring B-RAF V600E mutant xenografted nude mouse assessed as body weight loss at 30 mg/kg/day […] relative to control; assay type: organism-based; details: in vivo; summary of the method: as §2
HT-29 [15] = test: Antitumor activity against human HT-29 cells harboring B-RAF V600E mutant xenografted in nude mouse assessed as tumor growth inhibition at 30 mg/kg/day […] relative to control; assay type: functional; summary of the method: as §2
[16] = target: Voltage-gated inwardly rectifying potassium channel KCNH2 (Homo sapiens, UniProt Q12809); test: Inhibition of human ERG
Sequence of Voltage-gated inwardly rectifying potassium channel KCNH2 (Q12809 whole entry): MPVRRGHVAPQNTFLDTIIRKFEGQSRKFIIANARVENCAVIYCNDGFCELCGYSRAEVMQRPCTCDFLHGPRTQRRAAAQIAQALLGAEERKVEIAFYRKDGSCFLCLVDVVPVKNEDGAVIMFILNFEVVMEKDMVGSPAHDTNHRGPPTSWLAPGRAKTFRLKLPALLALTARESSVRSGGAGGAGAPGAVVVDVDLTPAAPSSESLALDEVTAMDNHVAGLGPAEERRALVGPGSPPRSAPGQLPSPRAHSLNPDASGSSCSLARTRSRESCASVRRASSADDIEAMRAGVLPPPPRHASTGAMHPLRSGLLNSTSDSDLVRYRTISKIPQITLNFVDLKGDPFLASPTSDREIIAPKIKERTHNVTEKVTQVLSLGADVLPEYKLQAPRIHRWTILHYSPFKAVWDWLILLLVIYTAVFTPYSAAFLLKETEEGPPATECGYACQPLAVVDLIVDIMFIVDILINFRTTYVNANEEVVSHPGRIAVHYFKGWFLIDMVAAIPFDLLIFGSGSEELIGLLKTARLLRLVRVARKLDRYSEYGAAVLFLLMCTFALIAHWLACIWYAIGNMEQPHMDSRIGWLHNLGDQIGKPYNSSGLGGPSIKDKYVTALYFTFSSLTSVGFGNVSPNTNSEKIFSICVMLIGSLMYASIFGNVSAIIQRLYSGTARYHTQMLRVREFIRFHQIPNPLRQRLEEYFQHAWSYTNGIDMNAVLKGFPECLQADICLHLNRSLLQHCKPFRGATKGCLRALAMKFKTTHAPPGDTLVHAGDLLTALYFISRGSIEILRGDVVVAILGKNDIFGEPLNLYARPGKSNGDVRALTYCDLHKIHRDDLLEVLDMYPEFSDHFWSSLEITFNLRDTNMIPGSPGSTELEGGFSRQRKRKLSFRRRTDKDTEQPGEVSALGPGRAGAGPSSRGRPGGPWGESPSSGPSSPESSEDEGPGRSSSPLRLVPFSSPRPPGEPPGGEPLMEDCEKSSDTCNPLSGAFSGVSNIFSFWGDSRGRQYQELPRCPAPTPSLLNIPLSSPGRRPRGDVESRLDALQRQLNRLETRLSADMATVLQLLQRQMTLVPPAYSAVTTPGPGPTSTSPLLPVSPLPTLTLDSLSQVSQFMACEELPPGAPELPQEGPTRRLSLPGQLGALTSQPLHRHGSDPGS

[17] = target: Vascular endothelial growth factor receptor (Homo sapiens, UniProt P17948+P35916+P35968); test: Inhibition of VEGFR (unknown origin); assay type: protein assay
HT-29 [18] = test: Antitumor activity against human HT-29 cells harboring B-RAF V600E mutant xenografted in nude mouse assessed as tumor growth inhibition at 10 mg/kg/day for […] relative to control; assay type: functional; summary of the method: as §2
[19] = target: Proto-oncogene tyrosine-protein kinase Src (Homo sapiens) (UniProt P12931); test: Inhibition of SRC (unknown origin)
Sequence of Proto-oncogene tyrosine-protein kinase Src (Homo sapiens) (P12931 2-536 limits assumed): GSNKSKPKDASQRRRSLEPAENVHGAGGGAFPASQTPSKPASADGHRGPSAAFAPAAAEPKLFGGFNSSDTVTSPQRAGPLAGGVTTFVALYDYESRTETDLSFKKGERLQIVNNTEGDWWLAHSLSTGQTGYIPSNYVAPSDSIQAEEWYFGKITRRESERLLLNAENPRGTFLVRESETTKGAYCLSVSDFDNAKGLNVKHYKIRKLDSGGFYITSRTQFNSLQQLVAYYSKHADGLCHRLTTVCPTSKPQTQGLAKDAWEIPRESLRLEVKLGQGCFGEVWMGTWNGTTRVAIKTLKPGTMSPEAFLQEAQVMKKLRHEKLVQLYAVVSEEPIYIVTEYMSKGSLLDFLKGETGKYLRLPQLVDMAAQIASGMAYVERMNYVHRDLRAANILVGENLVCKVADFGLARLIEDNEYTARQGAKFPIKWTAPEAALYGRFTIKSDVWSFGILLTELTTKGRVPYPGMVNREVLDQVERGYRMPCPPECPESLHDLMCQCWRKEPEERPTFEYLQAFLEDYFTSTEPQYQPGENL

HT-29 [20] = test: Inhibition of ERK phosphorylation in human HT-29 cells harboring B-RAF V600E mutant xenografted in nude mouse at 30 to 100 mg/kg/day for 16 days measured 4 to 24 hrs post final dose by Western blot analysis relative to control; assay type: functional, organism-based; details: TDE = time-dependent effect
Summary of the method: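 HT29 (BRAF V600E) subcutaneous xenografts in nude mice were dosed orally once daily in 5 mM citrate vehicle at 30 or 100 mg/kg. Tumors were harvested 4 and 24 h after the final dose. Lysates were analysed by Western blot for pERK and total ERK.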

Mus musculus [21] = test: Toxicity in human HT-29 cells harboring B-RAF V600E mutant xenografted nude mouse assessed as body weight loss at 100 mg/kg/day […] relative to control; assay type: organism-based; details: in vivo; summary of the method: as §2

Row | EC50 [1] [nM] | IC50 [2] [nM] | SMILES | also measured
1 | 40 | 3 | CC(=O)Nc1cc(Oc2ccc3c(c2)nc(Nc2cccc(C(C)(C)C)c2)n3C)ccn1 | 
2 | 100 | 0.4 | CC(=O)Nc1cc(Oc2ccc3c(c2)nc(Nc2cccc(OC(F)(F)F)c2)n3C)ccn1 | 
3 | 80 | 1 | CCc1ccc(Nc2nc3cc(Oc4ccnc(NC(C)=O)c4)ccc3n2C)cc1 | 
4 | 100 | 20 | CC(C)N1CCC(C(=O)Nc2cc(Oc3ccc4c(c3)nc(Nc3cccc(C(C)(C)C)c3)n4C)ccn2)CC1 | half-life [3]: 251 min; CL/F [4]: 90 mL/min/kg; INH (Cytochrome P450 3A4): 3 µM; solubility [5]: 581 µg/mL (≈ 1070 µM); Vd (Rattus norvegicus): 17784 mL/kg; bioavailability [6]: 15%
5 | 400 | 3 | CC(=O)Nc1cc(Oc2ccc3c(c2)nc(Nc2cccc(C(F)(F)F)c2)n3C)ccn1 | 
6 | 100 | 10 | CN1CCC(C(=O)Nc2cc(Oc3ccc4c(c3)nc(Nc3cccc(C(C)(C)C)c3)n4C)ccn2)CC1 | 
7 | 50 | < 0.4 | CC(=O)Nc1cc(Oc2ccc3c(c2)nc(Nc2cccc(C(C)C)c2)n3C)ccn1 | 
8 | 100 | 6 | CC(C)N1CCN(CC(=O)Nc2cc(Oc3ccc4c(c3)nc(Nc3cc(C(F)(F)F)ccc3F)n4C)ccn2)CC1 | INH (Cytochrome P450 3A4): 14 µM
9 | 100 | 6 | CCN1CCN(CC(=O)Nc2cc(Oc3ccc4c(c3)nc(Nc3cc(C(F)(F)F)ccc3F)n4C)ccn2)CC1 | half-life [3]: 340 min; T/C (HT-29 [7]): 75%; CL/F [4]: 32 mL/min/kg; remaining at 0.75 h, 1 µM [8]: 1%; Activity (Mus musculus [9]): Non-toxic; IC50 [10]: < 10 nM; IC50 [11]: 240 nM; IC50 [12]: < 10 nM; IC50 [13]: < 10 nM; Activity (Mus musculus [14]): Non-toxic; T/C (HT-29 [15]): 72%; INH [16]: 2.3 µM; IC50 [17]: < 10 nM; T/C (HT-29 [18]): 52%; INH (Cytochrome P450 3A4): > 25 µM; inhibition [19]: inactive; inhibition (HT-29 [20]): tde; Vd (Rattus norvegicus): 12737 mL/kg; bioavailability [6]: 40%; Activity (Mus musculus [21]): 13%
10 | 100 | 7 | Cn1c(Nc2cccc(C(C)(C)C)c2)nc2cc(Oc3ccnc(NC(=O)C4CCNCC4)c3)ccc21 | 
11 | 100 | 1 | CC(=O)Nc1cc(Oc2ccc3c(c2)nc(Nc2ccc(OC(F)(F)F)cc2)n3C)ccn1 | 
12 | 100 | < 0.4 | CCc1cccc(Nc2nc3cc(Oc4ccnc(NC(C)=O)c4)ccc3n2C)c1 | 
13 | 90 | 1 | CC(=O)Nc1cc(Oc2ccc3c(c2)nc(Nc2cc(C(F)(F)F)ccc2F)n3C)ccn1 | 
14 | 100 | 2 | CC(C)N1CCC(C(=O)Nc2cc(Oc3ccc4c(c3)nc(Nc3cc(C(F)(F)F)ccc3F)n4C)ccn2)CC1 | CL/F [4]: 49 mL/min/kg; bioavailability [6]: 54%
15 | 90 | 4 | CC(=O)Nc1cc(Oc2ccc3c(c2)nc(Nc2ccc(C(C)C)cc2)n3C)ccn1 | 
16 | 50 | 4 | CC(=O)Nc1cc(Oc2ccc3c(c2)nc(Nc2ccc(C(F)(F)F)cc2)n3C)ccn1 | remaining at 0.75 h, 1 µM [8]: 100%
17 | 50 | 9 | CC(=O)Nc1cc(Oc2ccc3c(c2)nc(Nc2ccc(C(C)(C)C)cc2)n3C)ccn1 | 
